ChEMBL document CHEMBL4371017, “Discovery and optimization of pyrazole amides as antagonists of CCR1” (Bioorg Med Chem Lett, 2019)

Tested on: not listed separately
Assay: Aqueous solubility of the compound
Assay type: physicochemical
Settings: water

Cc1c(C(=O)NCc2cccc(C(F)(F)F)c2)cnn1-c1ccc(Cl)c(Cl)c1 showed a solubility of under 1 µg/mL.

Target: T1, C-C chemokine receptor type 1 (Homo sapiens, UniProt P32246)
T1 sequence (P32246 whole entry): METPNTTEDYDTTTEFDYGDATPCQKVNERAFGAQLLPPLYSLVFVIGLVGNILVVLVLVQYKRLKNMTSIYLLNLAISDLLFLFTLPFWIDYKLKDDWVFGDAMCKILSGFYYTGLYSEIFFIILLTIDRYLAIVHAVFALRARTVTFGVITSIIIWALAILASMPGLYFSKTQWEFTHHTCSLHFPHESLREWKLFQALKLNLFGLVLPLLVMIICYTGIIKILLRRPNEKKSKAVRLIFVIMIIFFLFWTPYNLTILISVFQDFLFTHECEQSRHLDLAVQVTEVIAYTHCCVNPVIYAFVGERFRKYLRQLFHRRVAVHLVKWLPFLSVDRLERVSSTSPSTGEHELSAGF
Assay: Antagonist activity at recombinant CCR1 (unknown origin) expressed in non-adherent cells co-expressing Galpha16 assessed as inhibition of MIP-1 alpha-induced calcium flux by Fluo-4 NW or Calcium 4 dye based FLIPR TETRA assay
Assay type: functional, cell-based
Settings: not given
Outline: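 The cells stably co-express CCR1 and Gα16 and were loaded with dye for 1 h at room temperature with probenecid (Method A: Fluo-4 NW; Method B: Calcium 4), then plated at 20,000 cells/well. Compounds were tested at 10 doses from a 3,000 nM top (A 3-fold steps, B 4-fold), in 1% DMSO and HBSS/20 mM HEPES pH 7.4. Preincubation was 1 h at room temperature in the dark (A) or 30 min at 37°C then 30 min at room temperature (B). MIP-1α was added at EC80 and the calcium flux recorded.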

CCC[C@H](NC(=O)c1cnn(-c2ccc(Cl)cc2)c1C)c1cccc(C(F)(F)F)c1F and CC[C@H](NC(=O)c1cnn(-c2ccc(Cl)cc2)c1C)c1cccc(C(F)(F)F)c1F are within 1.5-fold of each other in IC50: 10 nM for the first, 13 nM for the second.

Cc1c(C(=O)NCc2cccc(C(F)(F)F)c2)cnn1-c1ccccc1Cl and Cc1c(C(=O)NCc2cccc(C(F)(F)F)c2)cnn1-c1ccccc1 cannot be ordered by IC50: over 3000 nM for the first, over 3000 nM for the second.

Cc1c(C(=O)NCc2cccc(C(F)(F)F)c2)cnn1-c1ccc(Cl)cc1 and Cc1c(C(=O)NCc2cccc(C(F)(F)F)c2)cnn1-c1ccc(F)cc1 are within 1.5-fold of each other in IC50: 600 nM for the first, 790 nM for the second.

Cc1cccc(-n2ncc(C(=O)NCc3cccc(C(F)(F)F)c3)c2C)c1 and Cc1c(C(=O)NCc2cccc(C(F)(F)F)c2)cnn1-c1cccc(Cl)c1 cannot be ordered by IC50: over 3000 nM for the first, over 3000 nM for the second.

First: Cc1nn(-c2ccc(Cl)c(Cl)c2)c(C)c1C(=O)NCc1cccc(C(F)(F)F)c1
Second: Cc1c(C(=O)NCc2cccc(C(F)(F)F)c2)cnn1-c1ccc(Cl)c(Cl)c1
The IC50 of the first is higher: over 3000 nM for the first, 500 nM for the second. The second is the more potent here.

Going from COCc1c(C(=O)NCc2cccc(C(F)(F)F)c2)cnn1-c1ccc(Cl)cc1 to O=C(NCc1cccc(C(F)(F)F)c1)c1cnn(-c2ccc(Cl)cc2)c1CO, the IC50 falls from over 3000 nM to 1200 nM. The second is the more potent here.

Cc1c(C(=O)NCc2cccnc2)cnn1-c1ccc(Cl)cc1 and Cc1c(C(=O)NCc2ccncc2)cnn1-c1ccc(Cl)cc1 cannot be ordered by IC50: over 3000 nM for the first, over 3000 nM for the second.

Going from Cc1c(C(=O)NCc2ccc(S(C)(=O)=O)nc2)cnn1-c1ccc(Cl)c(Cl)c1 to Cc1c(C(=O)NCc2ccc(S(C)(=O)=O)cc2)cnn1-c1ccc(Cl)cc1, the IC50 falls from over 3000 nM to 1700 nM. The second is the more potent here.

First: Cc1cc(C(=O)NCc2cccc(C(F)(F)F)c2)c(C)n1-c1ccc(Cl)cc1
Second: Cc1c(C(=O)NCc2cccc(C(F)(F)F)c2)nnn1-c1ccc(Cl)cc1
The IC50 of the first is 6.9-fold lower: 350 nM for the first, 2400 nM for the second. The first is the more potent here.

Cc1c(C(=O)NCc2cccc(C(N)=O)c2)cnn1-c1ccc(Cl)cc1 and Cc1c(C(=O)NCc2cccc(N)c2)cnn1-c1ccc(Cl)cc1 cannot be ordered by IC50: over 3000 nM for the first, over 3000 nM for the second.

Cc1nc(C(=O)NCc2cccc(C(F)(F)F)c2)nn1-c1ccc(Cl)cc1 and Nc1c(C(=O)NCc2cccc(C(F)(F)F)c2)cnn1-c1ccc(Cl)cc1 cannot be ordered by IC50: over 3000 nM for the first, over 3000 nM for the second.

First: Cc1c(C(=O)NCc2cccc(O)c2)cnn1-c1ccc(Cl)cc1
Second: Cc1c(C(=O)NCc2cccc(S(C)(=O)=O)c2)cnn1-c1ccc(Cl)cc1
The IC50 of the first is higher: over 3000 nM for the first, 2100 nM for the second.

Compared with Cc1cc(-c2ccc(Cl)cc2)sc1C(=O)NCc1cccc(C(F)(F)F)c1, Cc1nc(-c2ccc(Cl)cc2)sc1C(=O)NCc1cccc(C(F)(F)F)c1 is higher in IC50: 1900 nM for the first, over 3000 nM for the second. The first is the more potent here.

Going from Cc1c(C(=O)N[C@@H](C)c2cccc(C(F)(F)F)c2F)cnn1-c1ccc(Cl)cc1 to CN(C)c1c(C(=O)NCc2cccc(C(F)(F)F)c2)cnn1-c1ccc(Cl)cc1, the IC50 rises from 28 nM to over 3000 nM.

Cn1c(C(=O)NCc2cccc(C(F)(F)F)c2)cnc1-c1ccc(Cl)cc1 and Cn1cc(C(=O)NCc2cccc(C(F)(F)F)c2)nc1-c1ccc(Cl)cc1 cannot be ordered by IC50: over 3000 nM for the first, over 3000 nM for the second.

First: Cc1c(C(=O)NCc2cccc(C(F)(F)F)c2)cnn1-c1ccc([N+](=O)[O-])cc1
Second: Cc1c(C(=O)NCc2cccc(C(F)(F)F)c2)cnn1-c1cccc(C(F)(F)F)c1
The IC50 of the first is lower: 960 nM for the first, over 3000 nM for the second.

First: CC(C)(O)c1ccc2c(c1)/C(=C\CCN1CC[C@](O)(c3ccc(Cl)cc3)C(C)(C)C1)c1cccnc1CO2
Second: CC(C)[C@@H](NC(=O)NCC(C)(C)O)C(=O)N1CC[C@](O)(c2ccc(Cl)cc2)C(C)(C)C1 [BMS-817399]
The IC50 of the first is 3.8-fold lower: 0.8 nM for the first, 3 nM for the second. The first is the more potent here.

Compared with CNS(=O)(=O)c1ccc(CNC(=O)c2cnn(-c3ccc(Cl)cc3)c2C)cc1, Cc1c(C(=O)NCc2ccccc2S(C)(=O)=O)cnn1-c1ccc(Cl)cc1 is higher in IC50: 420 nM for the first, over 3000 nM for the second. The first is the more potent here.

Compared with CCCC(NC(=O)c1cnn(-c2ccc(Cl)cc2)c1C)c1ccc(S(C)(=O)=O)nc1 (stereo not drawn), Cc1c(C(=O)NCc2ccccn2)cnn1-c1ccc(Cl)cc1 is higher in IC50: 47 nM for the first, over 3000 nM for the second. The first is the more potent here.

O=C(NCc1cccc(C(F)(F)F)c1)c1cnn(-c2ccc(Cl)cc2)c1C(F)(F)F and O=C(NCc1cccc(C(F)(F)F)c1)c1cnn(-c2ccc(Cl)c(Cl)c2)c1 cannot be ordered by IC50: over 3000 nM for the first, over 3000 nM for the second.

First: Cc1c(C(=O)NCc2cccc(C(F)(F)F)c2)cnn1Cc1ccccc1
Second: COc1cc(N2CCN(C(=O)Cn3nc(-c4ncc[nH]4)c4cccnc43)CC2)ccc1Cl [CCX354]
The IC50 of the first is higher: over 3000 nM for the first, 2 nM for the second. The second is the more potent here.
